B1: tRNA (parent)
chain: GUUCCGUUGGCGUAAUGGUAACGCGUCUCCCUCCUAAGGAGAAGACUGCGGGUUCGAGUCCCGUACGGAACG

Variants of: B1
Experiment: yeast fitness, log relative to wild type (ln ratio); higher = fitter; tRNA-Arg(CCU), competitive growth, 37 C, 1 M NaCl
Outline: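 For each genotype, fitness is defined as the natural log of its generation number over the wild type's. The tRNA-Arg(CCU) variant library was on a HIS3 centromeric plasmid in BY4742 with the chromosomal gene removed, and pools were first grown 4 generations in SC-HIS at 30 °C and then ~6.5 generations (~26.5 h) in SC-HIS 1M NaCl at 37 °C. Generations were calculated from OD-scaled log2 output/input frequency, weighted by inverse variance across replicates, using counts from 125 bp paired-end Illumina sequencing.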

Row | Variant | yeast fitness (ln)
1 | C27U A43C C66U A69G A70G | -0.255
2 | G1A U2C G6A A43C C46U C66U C71U | -0.246
3 | U2G A43C C66A A69G A70G | -0.162
4 | G1A A43C C46U A69G | -0.261
5 | U2G G6U C27U A43C C46U C66A | -0.0517
6 | G1A C27U A43C C66U A69G A70G | -0.295
7 | U2C G6A C27U A43C C46U C66A A70G C71U | -0.0721
8 | U2G A43C C46U A69G A70U | -0.00112
9 | A43C C46U C66A A69G C71U | -0.26
10 | C27U C66U A70G | -0.116
11 | G6U C27U A69G | -0.222
12 | G6U C27U A43C C46U C66U A69G A70U C71U | -0.535
13 | U2G G6U C27U C46U C66A A70G | -0.376
14 | G1A G6A A43C C66U A70G C71U | -0.377
15 | U2C C27U A43C C66U A70U C71U | -0.343
16 | G1A U2C C46U C66U A70G C71U | -0.01
17 | U2G G6A C46U C66U A70G C71U | -0.35
18 | G1A G6U A43C A69G C71U | -0.28
19 | U2G G6A C27U C46U C66A A70U | -0.134
20 | U2G G6A C27U C46U C66A A70G | -0.16
21 | G1A G6A A43C A69G C71U | -0.335
22 | G1A U2C G6A A43C | -0.0264
23 | G1A U2C G6U A43C C46U C66A A70U | -0.177
24 | G1A U2G G6U A43C A70U C71U | -0.41

Row | Variant | yeast fitness (ln)
25 | G6A C27U | -0.0758
26 | G1A U2G G6A C27U A43C | -0.235
27 | G1A U2C G6U C66U A69G A70G | -0.362
28 | G6A A43C C66U A70G | -0.128
29 | G6U A43C C66U A69G C71U | -0.394
30 | U2C C71U | -0.101
31 | G1A A43C C46U C66U A70G | -0.1
32 | U2G G6U C27U C46U A69G A70G | -0.191
33 | G1A U2C G6U C46U A70G C71U | -0.00847
34 | G1A U2G G6A C46U C66A A70U C71U | -0.134
35 | U2C C27U A43C A69G A70U | -0.136
36 | G1A G6U C27U A43C C66A A70G | -0.33
37 | G1A U2G G6U C27U A43C C66U A70G | -0.4
38 | U2C G6A C27U A43C C46U C66U A70G C71U | -0.0215
39 | A43C C46U C66U A70U | -0.0743
40 | C27U A43C C46U | -0.00723
41 | G1A U2C G6A C46U | 0.00156
42 | U2G C66A A69G A70G | -0.148
43 | G6U A43C C46U C66U A70U | -0.234
44 | U2G A43C C46U | -0.0426
45 | G1A G6A C27U A43C C46U A70U C71U | -0.263
46 | G1A C27U A43C C46U C66A A70U C71U | -0.359
47 | U2G G6A C46U A69G A70U C71U | -0.272
48 | G6U C46U C66U A69G A70U | -0.235

Row | Variant | yeast fitness (ln)
49 | G6U C46U C66U A69G A70G | -0.275
50 | G1A U2G G6U C27U C46U A69G C71U | -0.26
51 | U2G G6U C46U C66A A69G A70G C71U | -0.164
52 | U2C G6U C27U C46U C66A | -0.267
53 | G1A U2C G6U C46U A69G A70U C71U | -0.249
54 | C46U A70U | 0.00508
55 | G1A U2C C27U A69G A70U | -0.0698
56 | G1A U2C G6U C46U C71U | -0.111
57 | U2G A43C C66U A69G A70G | -0.222
58 | U2G C27U A43C C66A C71U | -0.238
59 | U2C G6U C27U A43C C46U C66A A70U C71U | -0.164
60 | G1A U2G G6U C71U | -0.196
61 | U2G C27U A69G A70U | -0.0281
62 | U2G G6U A43C A69G A70G | -0.237
63 | G6U A43C C66U C71U | -0.422
64 | U2G A43C C46U C66A A69G A70U | -0.0871
65 | G1A C27U A43C C46U A69G A70G C71U | -0.336
66 | U2G G6A C27U A43C A70U | -0.119
67 | G1A C27U C46U C66U | -0.215
68 | U2C G6U A43C C46U A69G A70G C71U | -0.149
69 | G6U A69G A70U C71U | -0.394
70 | G1A U2C C27U C66U A69G A70G C71U | -0.585
71 | U2C G6A A43C C66U A70U | -0.06
72 | G1A C46U C66A | 0.0129

Row | Variant | yeast fitness (ln)
73 | G6A C27U A43C A69G A70U | -0.345
74 | U2G G6A C27U A43C C46U A70G C71U | -0.201
75 | G1A U2G C46U C66A A69G A70G C71U | -0.173
76 | G1A U2G C27U A43C C46U C66A | -0.106
77 | G6A C27U A43C C66U A69G A70U C71U | -0.529
78 | G1A C27U A69G A70U | -0.216
79 | G1A U2G G6U C27U A43C A70U | -0.338
80 | G1A U2G G6U A69G A70G C71U | -0.427
81 | U2G G6U C46U A69G A70G C71U | -0.217
82 | U2G C27U C66A A70U C71U | -0.195
83 | U2C C27U A70U | -0.0757
84 | U2C A43C C66U A69G A70G C71U | -0.23
85 | G1A C27U C66A A70G | -0.212
86 | U2C G6U A43C C66A A69G A70U | -0.338
87 | U2G G6A C27U C66U A69G | -0.193
88 | G1A G6A C27U C66U A70U | -0.431
89 | G1A U2G G6A A43C C46U C66U A69G A70G C71U | -0.206
90 | C27U C46U C66U A69G A70G | -0.197
91 | U2C G6U C27U A43C C66U A69G A70G C71U | -0.347
92 | G6A C27U A43C C46U C66U A70G | -0.193
93 | U2C G6U C27U C46U | -0.0552
94 | G6A C46U A69G A70U | -0.176
95 | U2C A43C C46U C71U | -0.193
96 | G1A U2G A69G A70U | -0.232

Row | Variant | yeast fitness (ln)
97 | U2C G6U C66U | -0.0417
98 | U2G G6A C27U A43C C46U A70U C71U | -0.176
99 | G6U C71U | -0.261
100 | A43C C46U A70U C71U | -0.131
101 | G6U C27U C66U A69G C71U | -0.377
102 | G1A U2C G6U C27U C66U A69G A70G C71U | -0.251
103 | U2G A43C C46U A70G C71U | -0.149
104 | G1A G6A A43C C66U A69G C71U | -0.811
105 | U2C G6U A43C C46U C66U C71U | -0.242
106 | G1A U2G C27U C46U C66U | -0.185
107 | U2G G6U C66A A69G A70G C71U | -0.158
108 | U2C G6A A43C C46U C66A A70G | -0.123
109 | U2C G6U C27U C46U C66A A69G A70U C71U | -0.319
110 | G1A U2G G6A C27U C66U A70G C71U | -0.309
111 | G1A C27U A43C A69G A70U | -0.389
112 | G1A U2G G6U C27U A43C C46U C66U A69G A70G | -0.476
113 | G1A G6U C27U A43C A69G A70U C71U | -0.58
114 | G1A G6A C27U A43C C66A A69G A70G C71U | -0.299
115 | G1A U2C G6A C27U C46U C66U A69G A70G C71U | -0.0405
116 | U2G G6U C27U A43C C46U C66A A69G A70U | -0.357
117 | G1A G6U C27U A43C A70U C71U | -0.341
118 | U2G G6U A43C C66A A70G C71U | -0.265
119 | U2G C66A A69G A70U C71U | -0.291
120 | G1A G6U C46U C66A A69G C71U | -0.041

Row | Variant | yeast fitness (ln)
121 | G1A G6U C46U A70U C71U | -0.185
122 | U2C C27U C66U | -0.0757
123 | C27U A43C C46U C66U A69G A70U | -0.285
124 | U2C G6A C27U C46U A69G C71U | -0.172
125 | U2G C27U A43C C46U A69G A70U | -0.0275
126 | G1A G6U C27U | -0.16
127 | G1A U2C G6U A43C A69G A70U C71U | -0.248
128 | U2C G6U A43C C46U C66U A70U C71U | -0.254
129 | G1A U2G G6A A43C C66U A69G A70U | -0.45
130 | G1A U2G A43C C46U C66U A69G A70G C71U | -0.323
131 | U2G A69G C71U | -0.101
132 | U2C G6U C27U A43C C46U C66U A69G C71U | -0.465
133 | G1A A43C C46U C66A A69G A70G | -0.169
134 | G1A U2C G6U A43C C46U C66U A69G A70G C71U | -0.201
135 | A43C C66U A69G | -0.174
136 | G6U A43C C66A A70U | -0.307
137 | G1A U2C C27U C66U A70U | -0.108
138 | U2C G6A C66U A70U | -0.0364
139 | U2C G6A C66U A70G | -0.00663
140 | G6U C27U A43C C66U A69G C71U | -0.395
141 | G1A U2G G6A C27U C66U A69G A70U | -0.26
142 | U2C G6A C46U C66A A69G A70G C71U | -0.258
143 | G1A C27U C66A A70G C71U | -0.346
144 | C46U C66U A69G A70G C71U | -0.084

Row | Variant | yeast fitness (ln)
145 | G1A U2C C27U C46U C66A A70U C71U | -0.15
146 | G1A G6A C27U A43C C46U A69G A70U | -0.259
147 | U2G C27U C66U A69G C71U | -0.282
148 | U2C C46U C66U A69G | -0.224
149 | G1A U2G G6A A43C C66U A70U C71U | -0.443
150 | U2C G6U A43C A70U C71U | -0.198
151 | U2C C46U C66A A69G A70G C71U | -0.128
152 | U2G G6U C27U C46U A70U C71U | -0.171
153 | G1A U2C G6U C27U C46U C66U A70G | -0.203
154 | U2G G6A C66U A70U | 0.001
155 | G1A U2C A43C | -0.0267
156 | U2G G6A C27U A70G C71U | -0.216
157 | U2C G6U A43C A69G C71U | -0.255
158 | G1A U2C G6U C66U A70G C71U | -0.0525
159 | U2G G6U C27U A43C C46U A69G C71U | -0.336
160 | G6U C27U C46U C66A A70G C71U | -0.434
161 | A43C C66U A69G A70U C71U | -0.365
162 | G1A G6U A69G A70U | -0.131
163 | G1A G6U A69G A70G | -0.198
164 | G1A U2C C27U A43C C46U A69G C71U | -0.167
165 | G6U C27U C66A C71U | -0.109
166 | G1A U2G G6U A43C C46U A69G A70G | -0.334
167 | C27U C46U A69G | -0.0243
